ROMK primary – ROMK potassium channel modulators, primary screen, cell-based, thallium flux, MLSMR library; ATP-sensitive inward rectifier potassium channel 1 (Homo sapiens), P48048; Tet-inducible ROMK, thallium flux fluorescence; actives lie on both sides; B-score at 10 µM; hit rate 2% among 130,000;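 active = signal ratio slope over the read window, or its plate-corrected B-score, at least 3 SD from the plate mean, either direction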;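 also: B-score of the F/F0 ratio slope over 7 to 12 s after thallium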
14-3-3 Bad inh – inhibitors of 14-3-3 zeta/Bad binding, primary screen, biochemical, TR-FRET, bovine 14-3-3 zeta; 14-3-3 protein zeta/delta (Bos taurus), P63103; TR-FRET 14-3-3zeta/Dy647-pBad peptide displacement, 1 h; inhibition, % at 21.7 µM; hit rate 0.71% among 220,000;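 active = inhibition above about 70%, limit read from the data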
Target sequence (P63103 whole entry, looked up): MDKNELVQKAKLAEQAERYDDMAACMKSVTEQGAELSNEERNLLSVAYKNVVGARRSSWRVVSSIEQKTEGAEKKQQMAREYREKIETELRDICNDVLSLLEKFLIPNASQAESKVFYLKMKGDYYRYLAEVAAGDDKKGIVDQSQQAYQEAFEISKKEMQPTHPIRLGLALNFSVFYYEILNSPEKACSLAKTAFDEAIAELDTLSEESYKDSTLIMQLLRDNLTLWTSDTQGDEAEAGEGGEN
NCF1 inh – p47phox/p22phox peptide binding inhibitors, primary screen, biochemical, uHTS, NADPH oxidase regulatory subunit; Neutrophil cytosol factor 1 (Homo sapiens), P14598; fluorescence polarization, 2 h; inhibition, % at 24.7 µM; hit rate 0.53% among 220,000; AID 1274, 2008;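 active = inhibition above about 30%, limit read from the data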
Cl transport mod – KCC2 cotransporter modulators, thallium flux, primary screen, cell-based, HEK293 KCC2, FluoZin-2 fluorescence, MLSMR; Solute carrier family 12 member 5 (Homo sapiens), Q9H2X9; KCC2 cells, thallium flux FluoZin-2 fluorescence; B-score of Tl+ flux slope (higher = more flux/activation; lower = inhibition) at 10 µM; hit rate 2.2% among 190,000;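 active = thallium flux slope and its plate-corrected score both differing from the plate sample mean at a set confidence after two filtering rounds, in either direction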;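 also: slope of fluorescence scaled to starting intensity during 10 to 20 s after thallium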
RBBP9 inhibitor – human RBBP9 inhibitors, primary screen, biochemical, fluorescence polarization, FP-Rh probe, HTS | recombinant RBBP9 | inhibition, % at 7.94 µM | hit rate 0.2% among 220,000 | AID 1515, 2009;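 active = inhibition above the campaign mean of all tested compounds plus 3 SD, cut at about 14% in these data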
Target sequence (O75884 whole entry, looked up): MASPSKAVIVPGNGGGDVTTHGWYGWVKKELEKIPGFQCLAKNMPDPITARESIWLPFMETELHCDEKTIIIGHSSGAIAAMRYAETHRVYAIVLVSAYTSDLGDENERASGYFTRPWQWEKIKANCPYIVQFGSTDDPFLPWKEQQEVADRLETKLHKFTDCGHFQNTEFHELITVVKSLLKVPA
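Material: RBBP9 protein. Amount: RBBP9 at 2.5 µM in dispensed solution, before mixing. Schedule: 30 min then 45 min, 25 °C. Medium: Tris buffer pH 8.0, NaCl, Pluronic. Measured by: fluorescence polarization. Measure: percent inhibition from mP, scaled between DMSO and no-protein wells. Replication: one well per compound.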
WT yeast gro inh – growth inhibition of WT strain, primary screen, mitochondrial fusion inhibitor project, WT and mutant strains, chemical genetic; inhibition, % at 10 µM; hit rate 2.1% among 190,000; mitochondrial fusion phenotypic screen; in the data active = inhibition above about 58%; tested in S. cerevisiae
ROMK retest – ROMK channel modulator hit retest, confirmation, cell-based, thallium flux, duplicate, resupplied hits; shares compounds with ROMK primary; fluorescence ratio; active compounds read low; normalized thallium flux (F/F0 slope) at 10 µM; hit rate 54% among 3,000; AID 1917, 2009;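 active = Flux at 10 µM at least 3 SD below or above vehicle control mean in one or both replicates; inconclusive = no clear call, values can overlap the other calls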
Hits are given with their value; - = inactive; ? = inconclusive; . = no result shown; ! = not active in a repeat. The list is not random: actives were taken first. Their share in the collection is about 5.8%.

SMILES	ROMK primary	14-3-3 Bad inh	NCF1 inh	Cl transport mod	RBBP9 inhibitor	WT yeast gro inh	ROMK retest
CCOC(=O)C1(CCc2ccccc2)CCN(Cc2c(O)cccc2OC)CC1	-2.8	-	-	-	-	-	0.055
C=CCNC(=O)/C(C#N)=C\c1cc(Cl)c(OCC)c(OC)c1	-2.9	-	-	-	-	-	0.044
c1ccc2c(-c3[nH]ncc3CNCCCn3ncc4ccccc43)cccc2c1	-1.8	-	-	-	-	-	?
C#CCOCCOCCOCCNc1nc(N2CCN(C(=O)[C@H](Cc3cc4ccccc4[nH]3)n3cc([C@@H](N)Cc4ccc(O)cc4)nn3)CC2)nc(N2CCN(C(=O)[C@H](Cc3cc4ccccc4[nH]3)n3cc([C@@H](N)CC(C)C)nn3)CC2)n1	.	-	73.4	-	.	.	0.0449
CS(=O)(=O)c1ccc2nc(NC(=O)c3ccco3)sc2c1	.	-	-	-	-	-	.
CCN1CCN(C(=O)/C(C#N)=C/c2ccc(OC(F)F)cc2)CC1	-3.6	-	-	-	-	-	0.047
CC1CCN(S(=O)(=O)c2ccc(S(=O)(=O)N3CCCN(Cc4ccccc4)C3)cc2)CC1	.	.	.	-	-	.	.
COCCCn1c(N)c(-c2nc3ccccc3n2C)c2nc3ccccc3nc21	-4.31	-	-	.	-	-	0.0447
O=C(COc1ccc2ccc(=O)oc2c1)N1CCc2ccccc21	-	-	-	-	-	-	.
CCOc1ccc(Nc2nc3ccccc3c(=O)s2)cc1	.	-	-	-	-	.	.
CCN(CC)c1ccc(/C=c2\sc3nc4ccccc4n3c2=O)c(O)c1	-4.81	-	-	-	-	-	0.0303
O=C(CSCc1ccc(Cl)cc1)Nc1ccccc1O	2.3	-	-	-	-	-	-
O=C(O)c1cccc(N/N=C/C2=C(Cl)c3cc(Cl)ccc3SC2)c1	0.76	-	-	-	-	93.8	-
CC(CC(=O)O)Nc1ccccc1O (stereo not drawn)	-	-	-	-	-	-	-
COc1cccc(CSc2nc3ccncc3[nH]2)c1	.	-	-	-	-	.	.
Cc1cc(NC(=O)c2c(-c3c(Cl)cccc3Cl)noc2C)n(C)n1	.	-	-	-	-	.	.
CCNC(=O)CC1C(=O)N(c2ccc(C)cc2)C(=O)N1CCc1sccc1C (stereo not drawn)	-	-	-	-	-	-	.
CCOc1cc(/C=C(\C#N)C(N)=O)ccc1OS(=O)(=O)c1ccccc1	-5	-	-	-	-	-	0.033
O=C(c1ccccc1)c1cc(Cl)ccc1N1C(=O)C=CC1=O	-2.72	-	-	-	-	85.2	0.0619
Cn1cnc(S(=O)(=O)Nc2ccccc2C(=O)NCC2CC2)c1	-	-	-	-	-	.	.
CCSc1ncccc1C(=O)N[C@@H](CCSC)C(=O)OC	-	-	-	-	-	.	.
CN(CCCC(=O)Nc1ccncc1)S(=O)(=O)c1ccc(Cl)cc1	-3.35	-	-	-	-	-	0.0646
CCOc1ccc(/C=C/[N+](=O)[O-])c2ccccc12	-3.78	-	-	-	-	-	0.0426
CCCCNC(=O)C1CCN(S(=O)(=O)c2c(C)noc2/C=C\c2ccc(OC)cc2)CC1	.	-	-	-	-	-	-
CCC(=O)Nc1cccc(C(=O)/C=C/c2cccs2)c1	-	-	-	-	-	-	0.069

Source: PubChem BioAssay (several laboratories)
